Bioassay records deposited in PubChem BioAssay by several laboratories.
Only some compounds are listed: those with a hit (about 1.8% of all), similar ones and a draw of the others.
Runt-SMMHC FRET: inhibitors of RUNX1 Runt–CBFb-SMMHC binding, primary screen, biochemical, FRET, Cerulean-Runt, Venus-CBFb-SMMHC, uHTS. Runt-related transcription factor 1 (Homo sapiens) + Core-binding factor subunit beta …. Cerulean-Runt/Venus-CBFb-SMMHC FRET ratio 530/480, 1 h. inhibition, % at 20 µM. 0.74% of 220,000 active;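 active = mean inhibition across duplicate retests at 20 µM reaching about 50%, limit read from the data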;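 also: 0% = DMSO wells and 100% = wells with excess untagged CBFb-SMMHC; inhibitors lower the FRET ratio by blocking Runt binding to CBFb-SMMHC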
Target sequence (Q01196 whole entry, looked up): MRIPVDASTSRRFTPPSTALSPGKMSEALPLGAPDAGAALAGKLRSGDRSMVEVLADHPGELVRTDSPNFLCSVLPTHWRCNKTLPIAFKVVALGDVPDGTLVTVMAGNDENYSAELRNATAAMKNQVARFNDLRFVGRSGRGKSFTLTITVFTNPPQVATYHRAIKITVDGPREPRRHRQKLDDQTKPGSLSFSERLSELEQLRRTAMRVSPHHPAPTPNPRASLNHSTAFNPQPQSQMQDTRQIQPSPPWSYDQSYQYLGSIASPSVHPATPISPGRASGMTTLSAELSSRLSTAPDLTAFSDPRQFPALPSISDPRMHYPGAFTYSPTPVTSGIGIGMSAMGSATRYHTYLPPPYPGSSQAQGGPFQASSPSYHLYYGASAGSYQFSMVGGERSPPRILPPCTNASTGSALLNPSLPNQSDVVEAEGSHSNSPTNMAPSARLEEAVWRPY
Target sequence (Q13951 whole entry, looked up): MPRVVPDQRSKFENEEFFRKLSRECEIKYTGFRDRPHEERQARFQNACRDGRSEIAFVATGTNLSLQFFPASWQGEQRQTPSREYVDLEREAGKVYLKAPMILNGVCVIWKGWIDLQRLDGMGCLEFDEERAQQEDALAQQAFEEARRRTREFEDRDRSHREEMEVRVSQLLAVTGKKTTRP
Rce1 inh: yeast Rce1p protease inhibitors, primary screen, biochemical, fluorescence, cell-free homogeneous. yeast membranes, quenched prenylated peptide cleavage fluorescence. calls only. 0.27% of 290,000 active. AID 2563, 2010;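 active = fall in fluorescence gain of 50% or more versus controls, with final raw signal at or below 3038400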;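 also: plate controls were neutral control wells for no effect and wells lacking membranes for full effect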
RanGTP-Imp inh: inhibitors of RanGTP-importin-beta interaction, primary screen, biochemical, FRET, CFP-Ran, YFP-importin-beta, homogeneous; Ran GTPase (GTP-bound) - importin-beta complex; cell-free CFP-Ran/YFP-importin-beta FRET ratio; inhibition, % (concentration not given with the values); 1.1% of 300,000 active; AID 2216, 2009;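 active = more than half of the replicate wells show a fall in the fluorescence ratio signal beyond about 16%, limit read from the data, passing the limit was not always enough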;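 also: 0% = DMSO wells and 100% = Ran loaded with GDP instead of GTP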
Runt-CBFb FRET: inhibitors of RUNX1 Runt–CBFb binding, primary screen, biochemical, FRET, Cerulean-Runt, Venus-CBFb, uHTS; Runt-related transcription factor 1 (Homo sapiens) + Core-binding factor subunit beta …; Cerulean-Runt/Venus-CBFb FRET ratio 530/480, 1 h; inhibition, % at 20 µM; 0.46% of 220,000 active; AID 1496, 2009;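 active = inhibition over about 50% at 20 µM in the single-dose screen, limit read from the data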;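 also: 0% = DMSO wells and 100% = excess unlabeled CBFb competitor control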
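Assay system: Cerulean-tagged RUNX1 Runt domain (FRET donor) fusion protein / Amount: 100 nM each of Venus-CBFb and Cerulean-Runt domain / Medium: Tris buffer pH 7.5 with salts and BSA / Also added: Venus-CBFb 100 nM / Schedule: 1 h complex formation plus 1 h compound treatment, room temperature / Signal: FRET fluorescence / Read-out: loss of energy transfer signal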
Platelet DG rel: inhibitors of platelet dense granule secretion, primary screen, cell-based, MLPCN, human platelets; human platelet-rich plasma, SFLLRN dense granule ATP release, luminescence; inhibition, %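 (compounds screened at 7.5 µM in platelet-rich plasma)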; 0.22% of 300,000 active;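 active = mean replicate score, as percent of positive control, at or above 50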
YIC FRET counter: YIC intramolecular FRET probe signal interference, dose response, counter-screen for RanGTP-importin-beta inhibitor project, biochemical, fluorescence FRET; shares compounds with RanGTP-Imp inh; Purified YIC probe, intramolecular FRET ratio YFP/CFP; IC50, µM; 40% of 1,000 active; AID 435026, 2010;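 active = fitted half-maximal inhibitory concentration no more than tenfold above the top dose tested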
* = called active by the depositor; i = inactive; ? = inconclusive; · = not tested or not shown.

SMILES | Runt-SMMHC FRET | Rce1 inh | RanGTP-Imp inh | Runt-CBFb FRET | Platelet DG rel | YIC FRET counter
COc1cc2nc(SCC(=O)NCCc3ccccc3)n(Cc3ccco3)c(=O)c2cc1OC | 2.2 | i | -2.1 | 5.6 | -1.5 | ·
N#Cc1cc2ccccc2n2nnnc12 | · | i | 0.0 | · | 1.2 | ·
COc1ccc(OC(C)C(=O)NC(C)c2ccccc2)cc1 (stereo not given) | · | i | 5.3 | · | -16.7 | ·
Cc1cc(NC(=O)c2sc3ccccc3c2O)no1 | · | i | 16.6* | · | -0.8 | ?
CCC(=O)N(CC(=O)Nc1sc(C)c(C)c1C(N)=O)C1CCCC1 | 2.3 | i | 21.6* | 1.2 | -2.0 | >50
Cc1ccc(C2C(C#N)=C(N)N(c3cccnc3)C3=C2C(=O)CCC3)c(C)c1 (stereo not given) | -0.8 | i | 29.6* | 4.5 | -4.3 | >50
COc1ccc(NC(=O)CC2C(=O)N(C)C(=S)N2Cc2ccncc2)cc1 (stereo not given) | -2.4 | i | -0.1 | 0.5 | -1.4 | ·
Cc1ccc(S(=O)(=O)N2CCC(C(=O)NCCc3ccc(S(N)(=O)=O)cc3)CC2)cc1 | 1.0 | i | -2.9 | 2.1 | -2.4 | ·
CCN(CC)Cc1c(O)c(Cl)cc2c3c(c(=O)oc12)CCCC3 | 70.3 | i | 47.7* | 107.0* | -1.5 | 23.1*
COc1ccc(/C=N/Nc2ncnc3c2[nH]c2ccc(C)cc23)c(OC)c1OC | 2.4 | i | 3.2 | -5.1 | 7.6 | ·
CCN1C(=O)C2(C(C#N)=C(N)Oc3n[nH]c(C(C)C)c32)c2ccccc21 (stereo not given) | -12.3 | i | 25.6* | 1.0 | -4.8 | >50
CC(C)(C)n1cnc2cc(NCc3ccc(Br)cc3)ccc21 | · | i | 22.7* | · | -1.3 | >50
Cc1[nH]c2ccccc2c1/C=C/c1nc2ccccc2c(=O)n1CCO | -10.5 | i | 16.9* | -44.8 | 3.2 | 9.01*
S=c1nc(C2COc3ccccc3O2)[nH][nH]1 (stereo not given) | 12.4 | i | -6.1 | 46.0 | -9.4 | ·
COc1ccc(Nc2c3c(c(C#N)c4nc5ccccc5n24)CCC3)cc1 | 33.5 | i | -3.0 | · | -75.3 | ·
CS(=O)(=O)N(CC(=O)NCCSCc1ccco1)c1ccc(Cl)cc1 | -0.9 | i | 16.4* | 3.1 | 15.9 | >50
CCOC(=O)CNc1cccc(C(F)(F)F)c1 | -1.6 | i | 0.0 | 0.6 | -7.0 | ·
Clc1ccc(/C=C/c2ncc3ccccn23)cc1 | · | i | 23.8* | · | 19.5 | 2.54*
CN1Cc2c(N3CCOCC3)nc(SCCC#N)c(C#N)c2CC1(C)C | 30.3 | i | 9.7 | 45.5 | 15.4 | ·
CCCC[C@@H](CN[C@H](C)CNC)NCC1CCC(C(C)(C)C)CC1 (stereo not given in full) | · | i | 2.5 | · | -8.2 | ·
O=C1OCCN1C(=O)[C@H]1[C@H](c2ccc(F)cc2)C(c2ccc(F)cc2)=NN1c1ccccc1 | -9.6 | i | -4.4 | -6.8 | -0.1 | ·
Cc1ccc(-c2c(C(=O)N/N=C/c3ccoc3)nnn2-c2nonc2N)cc1 | · | i | 2.9 | · | 11.0 | ·
CCc1ccc(CNc2ccc3c(c2)ncn3CC)cc1 | · | i | 17.5* | · | 3.0 | >50
O=S(=O)(c1ccc(S(=O)(=O)N2CCN(C3CCCCC3)CC2)cc1)N1CCCCCC1 | -3.8 | · | · | -1.0 | · | ·
COc1cc(CN2CCN(Cc3c[nH]c4ccccc34)CC2CCO)cc(OC)c1 (stereo not given) | · | i | 20.9* | · | 13.4 | >50
NS(=O)(=O)c1ccc(CCNC(=O)CSc2ncnc3ccccc23)cc1 | -4.5 | i | -0.9 | 0.7 | -3.2 | ·
Cc1c(C)c2cc(Cl)c(O)c(CN(C)C)c2oc1=O | 81.4* | ? | 33.3* | 92.5* | 1.3 | 29.1*
O=c1cc(N2CCN(Cc3ccccc3)CC2)[nH]c(=O)n1-c1ccc(Br)cc1 | 0.0 | i | 31.1* | 3.2 | 15.3 | >50
